Test results reported in paper PMC3172994 (Biochemistry, 2011).
Where “and” joins values, the source holds several entries; their conditions need not be identical. Identical values can stand only once. Like-named read-outs stand apart in the source and are kept apart here.

Legend:
thrombin [1] = conditions: cited from earlier work
human α-thrombin [2] = target: T1, human α-thrombin (Homo sapiens, UniProt P00734); assay: PABA fluorescence titration of SOS binding to human thrombin; conditions: for ΔG° / ΔFMAX / Kd: pH 7.4, 25 °C; for ΔFMAX: PABA fluorescence λEM 370 nm; for Kd: read-out: KD,OBS
human α-thrombin [3] = target: T1, human α-thrombin; format: biochemical
Outline: (§1)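 Purified α-thrombin with the test compound in 20 mM phosphate or Tris, pH 7.4, 150 mM NaCl, 0.1 mM EDTA or CaCl₂, 0.1% PEG 8000. Cuvette format: 5 nM enzyme, 50 μM Spectrozyme TH, room temperature. Plate format: 12.5 nM enzyme, 10 min preincubation at 25 °C. Initial A405 rate taken as activity relative to a no-compound control. A logistic fit gave IC50, Hill slope and maximal inhibition (from Y0, YM).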

BT (bovine thrombin) = BT (bovine thrombin) (Bos taurus, UniProt P00735); format: biochemical; conditions: not shown
Outline: as §1

[4] = target: HT cleavage of human fibrinogen (Homo sapiens, UniProt P00734); assay: Turbidimetric assay of thrombin cleavage of fibrinogen; format: biochemical; conditions: 0.7 - 1.8 mM SOS, turbidity at 600 nm
thrombin [5] = conditions: cited from earlier work; remark: listed apart in the source
[6] = pH 7.4, I = 0.15, 25 °C, Spectrozyme TH

For `N=C(N)c1ccc(N)cc1` [PABA, p-aminobenzamidine], the Kd (thrombin [1]) is listed as 60 to 80 µM.

For `O=S(=O)(O)OC[C@H]1O[C@@](COS(=O)(=O)O)(O[C@H]2O[C@H](COS(=O)(=O)O)[C@@H](OS(=O)(=O)O)[C@H](OS(=O)(=O)O)[C@H]2OS(=O)(=O)O)[C@@H](OS(=O)(=O)O)[C@@H]1OS(=O)(=O)O` [SOS, Sucrose octasulfate], the “contribution due to non-ionic forces” value (human α-thrombin [2]) was 2.4 kcal/mol, the “maximal decrease in fluorescence at 370 nm” value (human α-thrombin [2]; 20 mM sodium phosphate, pH 7.4, 50 mM NaCl) was “approximately 5%” and the “ΔG°” value (human α-thrombin [2]; 50 mM NaCl) was 7.9 ± 0.1 kcal/mol. The ΔFMAX (human α-thrombin [2]; 50 mM NaCl) was −4.8±0.1%, the “ΔG°” value (human α-thrombin [2]; 150 mM NaCl) was 6.4 ± 0.2 kcal/mol and the ΔFMAX (human α-thrombin [2]; 150 mM NaCl) was −6.4±0.3%. For the same compound, the “ΔG°” value (human α-thrombin [2]; 250 mM NaCl) was 5.2 ± 0.2 kcal/mol, the ΔFMAX (human α-thrombin [2]; 250 mM NaCl) was −9.2±0.6% and the “non-ionic contribution relative to heparin - HT complex” value (human α-thrombin [2]; SOS - HT vs heparin - HT) was “approximately 12.5 fold”. The “slope of logKD,OBS vs log[Na+]” value (human α-thrombin [2]; pH 7.4) was 3.8 ± 0.5, the “contribution of non-ionic forces, share of total binding energy” value (human α-thrombin [2]; pH 7.4, I 0.15) was “approximately 35%” and the ionic binding energy (human α-thrombin [2]; pH 7.4, I = 0.15, 25 °C) was 4.5 kcal/mol. The Kd (human α-thrombin [2]; 50 mM NaCl, I = 0.085) was ~1.4 µM and 1.4 µM, the Kd (human α-thrombin [2]; 150 mM NaCl) was 22 ± 4 µM and the Kd (human α-thrombin [2]; 250 mM NaCl) was 149 ± 25 µM. The “maximal inhibition of Spectrozyme TH hydrolysis” value (human α-thrombin [3]; HT, from Y0 and YM of equation 3) was 13.5 ± 0.2%, the Hill slope (human α-thrombin [3]; [6]) was 1.5 ± 0.5 and the IC50 (human α-thrombin [3]; [6]) was 4.5 ± 1.1 µM. The “maximal inhibition of Spectrozyme TH hydrolysis” value (BT (bovine thrombin)) was 20 ± 2.0%, the “effect on fibrinogen cleavage profile” value [4] was “gradual increase in the lag time of cleavage” and the “inhibition of thrombin hydrolysis of CBS31.39” value (thrombin [5]) was no more than 10%.
